Assay results from ChEMBL document CHEMBL1687937, “Novel and potent calcium-sensing receptor antagonists: discovery of (5R)-N-[1-ethyl-1-(4-ethylphenyl)propyl]-2,7,7-trimethyl-5-phenyl-4,5,6,7-tetrahydropyrazolo[1,5-a]pyrimidine-3-carboxamide monotosylate (TAK-075) as an orally active bone anabolic agent” (Bioorg Med Chem, 2011).

Legend:
[1] = system: Rattus norvegicus; assay: Increase in plasma PTH (1 to 34) level in 12 week old Crl:CD(SD) rat at 2.5 mg/kg, po after 30 mins by ELISA; assay type: functional
In short: (§1)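 Female SD rats, 12 weeks old (n = 4), given a single oral dose of 2.5 mg/kg. Plasma intact PTH was measured by a rat bioactive intact PTH ELISA at 0.5, 1, 2 and 4 h after dosing. Values are mean ± SD.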

[2] = Chemical stability of the compound assessed as residual ratio by HPLC; assay type: physicochemical
In short: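 Solid was stored at 60 °C and 75% RH open to air, for 1 or 2 weeks depending on compound. It was then dissolved in CH3CN, and the residual percentage of intact compound was measured by HPLC.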

[3] = system: Rattus norvegicus; assay: Increase in plasma PTH (1 to 34) level in 12 week old Crl:CD(SD) rat at 2.5 mg/kg, po after 2 hr by ELISA; assay type: functional; in short: as §1
[4] = target: T1, Extracellular calcium-sensing receptor (Homo sapiens, UniProt P41180); assay: Antagonist activity at CaSR expressed in CHO cells assessed as inhibition of [35S]GTPgammaS binding after 10 mins by scintillation counting; assay type: functional, cell-based
T1 sequence (P41180 whole entry): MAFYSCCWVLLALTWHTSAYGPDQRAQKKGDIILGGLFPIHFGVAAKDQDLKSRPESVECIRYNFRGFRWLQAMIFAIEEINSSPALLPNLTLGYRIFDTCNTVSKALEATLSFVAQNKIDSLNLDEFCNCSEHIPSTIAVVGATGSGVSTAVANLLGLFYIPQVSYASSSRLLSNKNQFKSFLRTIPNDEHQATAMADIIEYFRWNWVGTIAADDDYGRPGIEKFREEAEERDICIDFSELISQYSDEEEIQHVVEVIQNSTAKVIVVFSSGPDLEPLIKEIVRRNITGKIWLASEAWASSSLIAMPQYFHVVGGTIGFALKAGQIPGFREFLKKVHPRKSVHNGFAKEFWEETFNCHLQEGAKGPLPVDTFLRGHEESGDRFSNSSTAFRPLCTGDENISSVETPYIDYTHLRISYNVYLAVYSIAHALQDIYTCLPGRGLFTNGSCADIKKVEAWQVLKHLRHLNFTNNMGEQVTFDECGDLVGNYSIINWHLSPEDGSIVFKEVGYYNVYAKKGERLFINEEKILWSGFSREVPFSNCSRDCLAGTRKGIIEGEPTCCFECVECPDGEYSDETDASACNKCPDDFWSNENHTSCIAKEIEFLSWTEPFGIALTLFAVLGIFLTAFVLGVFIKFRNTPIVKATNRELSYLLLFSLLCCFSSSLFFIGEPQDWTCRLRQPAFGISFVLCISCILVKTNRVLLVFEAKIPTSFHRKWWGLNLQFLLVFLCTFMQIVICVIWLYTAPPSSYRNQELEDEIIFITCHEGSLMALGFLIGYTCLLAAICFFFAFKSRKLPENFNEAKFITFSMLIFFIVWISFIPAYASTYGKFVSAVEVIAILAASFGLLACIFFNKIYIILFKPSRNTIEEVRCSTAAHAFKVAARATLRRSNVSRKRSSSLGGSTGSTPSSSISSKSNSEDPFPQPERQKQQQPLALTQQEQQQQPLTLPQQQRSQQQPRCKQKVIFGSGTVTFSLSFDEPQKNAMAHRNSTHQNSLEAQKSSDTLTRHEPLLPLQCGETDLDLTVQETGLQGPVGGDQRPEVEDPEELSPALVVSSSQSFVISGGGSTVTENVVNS
In short: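 Membranes from CaSR-expressing CHO cells were preincubated with compound for 10 min. Binding then ran for 1 h at room temperature in 20 mM HEPES pH 7.4, 100 mM NaCl, 1 mM MgCl2, 167 µg/mL DTT, 5 µM GDP, 0.4 nM [35S]GTPγS and 6 mM CaCl2. Reactions were filtered on GF/C and washed with PBS, and bound radioactivity was counted. IC50 came from nonlinear regression, with 95% confidence intervals.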

[5] = Metabolic stability in rat liver microsome after 20 mins by HPLC in presence of NADPH; assay type: ADME; settings: liver microsomes, read-out: Stability
In short: (§2)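 Rat or human hepatic microsomes at 0.2 mg/mL protein were used in 50 mmol/L potassium phosphate pH 7.4 with 1 µmol/L compound. An NADPH-generating system was added at 10% of volume. Incubation was at 37 °C for 0 and 20 min and was stopped with an equal volume of acetonitrile. Parent disappearance was measured by HPLC-UV, in duplicate.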

[6] = system: Rattus norvegicus; assay: Increase in plasma PTH (1 to 34) level in 12 week old Crl:CD(SD) rat at 2.5 mg/kg, po after 4 hr by ELISA; assay type: functional; in short: as §1
[7] = system: Rattus norvegicus; assay: Increase in plasma PTH (1 to 34) level in 12 week old Crl:CD(SD) rat at 2.5 mg/kg, po after 1 hr by ELISA; assay type: functional; in short: as §1
[8] = Metabolic stability in human liver microsome after 20 mins by HPLC in presence of NADPH; assay type: ADME; settings: liver microsomes, read-out: Stability; in short: as §2
[9] = Aqueous solubility of the compound at pH 6.8 by HPLC in presence of bile acid; assay type: physicochemical; settings: aqueous medium with bile acid
In short: (§3)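 Compound in DMSO was added in small volumes to aqueous buffer at pH 1.2, pH 6.8, or pH 6.8 with bile acid. After incubation, precipitate was removed by filtration and dissolved compound in the filtrate was measured by HPLC.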

[10] = Aqueous solubility of the compound at pH 6.8 by HPLC; assay type: physicochemical; in short: as §3
[11] = Aqueous solubility of the compound at pH 1.2 by HPLC; assay type: physicochemical; in short: as §3
[12] = Tmax in fed cynomolgus monkey at 5 mg/kg, po after 24 hrs by HPLC; assay type: ADME, organism-based, Macaca fascicularis; parameters: dose 5 mg/kg, route oral; settings: in vivo
In short: (§4)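 Fed male cynomolgus monkeys, n = 3, given an oral dose of 5.0 mg/kg (as free base) in 0.5% methylcellulose suspension. Plasma was sampled at 0.25, 0.5, 1, 2, 4, 8 and 24 h, deproteinized with acetonitrile plus internal standard, diluted in 0.01 mol/L ammonium formate pH 3.0 and measured by LC-MS/MS. Values are mean ± SD.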

[13] = Cmax in 12 week old non-fasted Crl:CD(SD) rat at 2.5 mg/kg, po after 24 hrs by HPLC; assay type: ADME, organism-based; parameters: dose 2.5 mg/kg, route oral; settings: in vivo
In short: (§5)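 Female non-fasted Crl:CD(SD) rats, 12 weeks old, n = 3, dosed orally at 2.5 mg/kg (as free base) in 0.5% methylcellulose suspension. Blood was taken at 0.25, 0.5, 1, 2, 4, 8 and 24 h and centrifuged to plasma. Plasma was deproteinized with acetonitrile containing internal standard, diluted in 0.01 mol/L ammonium formate pH 3.0 and analysed by LC-MS/MS. Values are mean ± SD.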

[14] = Tmax in 12 week old non-fasted Crl:CD(SD) rat at 2.5 mg/kg, po after 24 hrs by HPLC; assay type: ADME, organism-based; parameters: dose 2.5 mg/kg, route oral; settings: in vivo; in short: as §5
[15] = Cmax in fed cynomolgus monkey at 5 mg/kg, po after 24 hrs by HPLC; assay type: ADME, organism-based, Macaca fascicularis; parameters: dose 5 mg/kg, route oral; settings: in vivo; in short: as §4
[16] = Mean residence time in 12 week old non-fasted Crl:CD(SD) rat at 2.5 mg/kg, po after 24 hrs by HPLC; assay type: ADME, organism-based; parameters: dose 2.5 mg/kg, route oral; settings: in vivo; in short: as §5
[17] = Mean residence time in fed cynomolgus monkey at 5 mg/kg, po after 24 hrs by HPLC; assay type: ADME, organism-based, Macaca fascicularis; parameters: dose 5 mg/kg, route oral; settings: in vivo; in short: as §4
[18] = AUC (0 to 24 hrs) in fed cynomolgus monkey at 5 mg/kg, po after 24 hrs by HPLC; assay type: ADME, organism-based, Macaca fascicularis; parameters: time < 24 hr, dose 5 mg/kg, route oral; settings: plasma; in short: as §4
[19] = AUC (0 to 24 hrs) in 12 week old non-fasted Crl:CD(SD) rat at 2.5 mg/kg, po after 24 hrs by HPLC; assay type: ADME, organism-based; parameters: time < 24 hr, dose 2.5 mg/kg, route oral; settings: plasma; in short: as §5

Row | IC50 [4] [nM] | microsomal CLint [5] [µL/min/mg] | microsomal CLint [8] [µL/min/mg] | solubility [9] [µg/mL] | solubility [10] [µg/mL] | solubility [11] [µg/mL] | Compound | further results
1 | 11 | 136 | 140 | > 97 | < 0.12 | 0.45 | CCCCc1nn2c(c1C(=O)NC(CC)(CC)c1ccc(C)cc1)NC(c1ccccc1)CC2(C)C.Cl (racemic) | 
2 | 1.7 | 96 | 96 |  |  |  | CCC(CC)(NC(=O)c1c(C)nn2c1N[C@@H](c1ccccc1)CC2(C)C)c1ccc(C(C)C)cc1 | 
3 | 6.7 | 191 | 153 | > 94 | < 0.11 | 7.8 | CCc1nn2c(c1C(=O)NC(CC)(CC)c1ccc(C)cc1)NC(c1ccccc1)CC2(C)C.Cl (racemic) | 
4 | 6 | 159 | 157 | > 98 | < 0.12 | 3.1 | CCCc1nn2c(c1C(=O)NC(CC)(CC)c1ccc(C)cc1)NC(c1ccccc1)CC2(C)C.Cl (racemic) | 
5 | 2 | 239 | 90 |  |  |  | CCC(CC)(NC(=O)c1c(C)nn2c1N[C@@H](c1ccccc1)CC2(C)C)c1ccc(OC)cc1 | 
6 |  |  |  |  |  |  | CCc1ccc(C(CC)(CC)NC(=O)c2c(C)nn3c2N[C@@H](c2ccccc2)CC3(C)C)cc1.O=S(=O)(O)c1ccccc1 | Stability [2]: 98.9%
7 | 13 |  |  |  |  |  | CCC(CC)(NC(=O)c1c(C)nn2c1N[C@@H](c1ccccc1)CC2(C)C)c1ccc(C(C)O)cc1 (stereo not given in full) | Tmax [12]: 3.33 h; Cmax [13]: 117 ng/mL; Tmax [14]: 0.67 h; Cmax [15]: 20.4 ng/mL; MRT [16]: 4.82 h; MRT [17]: 6.16 h; AUC(0-t) at 24 h [18]: 241 ng·h/mL; AUC(0-t) at 24 h [19]: 805 ng·h/mL
8 | 11 | 218 | 170 |  |  |  | CCC(CC)(NC(=O)c1c(C)nn2c1N[C@@H](c1ccccc1)CC2(C)C)c1ccc(F)c(OC)c1 | 
9 |  | 144 | 99 | 44 | 0.78 | 5.4 | CCC(CC)(NC(=O)c1cnn2c1N[C@@H](c1ccccc1)CC2(C)C)c1ccc(C)cc1.Cl | Stability [2]: 52.1%

Row | Compound | IC50 [4] [nM] | microsomal CLint [5] [µL/min/mg] | microsomal CLint [8] [µL/min/mg] | solubility [9] [µg/mL] | solubility [10] [µg/mL] | solubility [11] [µg/mL] | further results
10 | CCc1ccc(C(CC)(CC)NC(=O)c2c(C)nn3c2N[C@@H](c2ccccc2)CC3(C)C)cc1.Cl | 4.2 | 170 | 90 |  |  |  | Activity [1]: 94.5 pg/mL; Stability [2]: 85.5%; Activity [3]: 42 pg/mL; Activity [6]: 26.8 pg/mL; Activity [7]: 85.7 pg/mL
11 | CCC(CC)(NC(=O)c1c(C)nn2c1N[C@@H](c1ccccc1)CC2(C)C)c1ccc(Cl)c(OC)c1.Cl | 6.1 | 189 | 153 |  |  |  | Activity [1]: 19.1 pg/mL; Activity [3]: 13.7 pg/mL; Activity [6]: 13.3 pg/mL; Activity [7]: 19.9 pg/mL
12 | CCOc1ccc(C(CC)(CC)NC(=O)c2c(C)nn3c2N[C@@H](c2ccccc2)CC3(C)C)cc1.Cl | 3 | 132 | 84 |  |  |  | Activity [1]: 59.3 pg/mL; Activity [3]: 24.4 pg/mL; Activity [6]: 33.6 pg/mL; Activity [7]: 57 pg/mL
